In ChEMBL document CHEMBL3877250, “Design, synthesis, and biological evaluation of (2E)-(2-oxo-1, 2-dihydro-3H-indol-3-ylidene)acetate derivatives as anti-proliferative agents through ROS-induced cell apoptosis” (Eur J Med Chem, 2016) one finds Activity, inhibition of growth and IC50 data, which are given here for one molecule.

Series [1] in a line: Cell cycle arrest in human HCT116 cells assessed as G1 phase accumulation at 1 uM after 48 hrs by Annexin V-FITC/propidium iodide staining based flow cytometry (reference value: 40.83%). To be noted: HCT-116. It is filed as functional.
The nature of series [2]: Cytotoxicity against human HL60 cells assessed as growth inhibition at 20 uM after 72 hrs by CCK-8 assay. It is filed as functional. To be noted: HL-60, 72 h, read-out: GI. An outline of the steps: (§1)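 Cells kept in RPMI 1640 with 10% heat-inactivated fetal calf serum and 1% streptomycin/penicillin at 37 °C, 5% CO2. After compound exposure, CCK-8 was added and cells were incubated 4 h at 37 °C, then absorbance was read at 450 nm. Viability is relative to untreated cells (100%). IC50 comes from nonlinear regression, mean of three separate determinations. Single-concentration screen at 20 µM.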
For orientation: Tetrazolium dyes change colour on reduction, which living cells bring about.

Series [3] in a line: Cytotoxicity against human L02 cells. It is filed as toxicity, cell-based.
The nature of series [4]: Cytotoxicity against human OVCAR3 cells after 72 hrs by CCK-8 assay. To be noted: OVCAR-3, 72 h. It is filed as functional, cell-based. Put shortly:
as §1

Series [5] concerns HCT-116. Put plainly: Induction of apoptosis in human HCT116 cells assessed as late apoptotic cells at 8 uM after 48 hrs by Annexin V-FITC/propidium iodide staining based flow cytometry (reference value: 6.7%). It counts as functional. A general note: Flow cytometry measures light scatter and fluorescence of single cells or particles in a stream.
Series [6] relates to HCT-116. The series can be described thus: Induction of apoptosis in human HCT116 cells after 48 hrs by Annexin V-FITC/propidium iodide staining based flow cytometry. It is filed as functional, cell-based. Put shortly: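 HCT116 seeded at 2×10^5 cells/well, cultured 6 h, then treated 48 h at 0.1, 0.5, 1, 4, 8 or 16 µM; DMSO (0.1%) served as vehicle. Cells washed twice in cold PBS, resuspended in binding buffer with FITC Annexin V and PI for 15 min at RT in the dark, diluted, and run on flow cytometry within 1 h.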

Series [7] can be described thus: Cell cycle arrest in human HCT116 cells assessed as S phase accumulation at 0.1 uM after 48 hrs by Annexin V-FITC/propidium iodide staining based flow cytometry (reference value: 28.43%). It counts as functional. To be noted: HCT-116.
Series [8] relates to HCT-116. Put plainly: Induction of apoptosis in human HCT116 cells assessed as late apoptotic cells at 0.1 uM after 48 hrs by Annexin V-FITC/propidium iodide staining based flow cytometry (reference value: 6.7%). It counts as functional.
The test system of series [9] is HCT-116. Put plainly: Induction of apoptosis in human HCT116 cells assessed as early apoptotic cells at 8 uM after 48 hrs by Annexin V-FITC/propidium iodide staining based flow cytometry (reference value: 3.8%). It counts as functional.
The nature of series [10]: Cell cycle arrest in human HCT116 cells assessed as G1 phase accumulation at 3 uM after 48 hrs by Annexin V-FITC/propidium iodide staining based flow cytometry (reference value: 40.83%). It is filed as functional. To be noted: HCT-116.
A short description of series [11]: Cell cycle arrest in human HCT116 cells assessed as G2/M phase accumulation at 2 uM after 48 hrs by Annexin V-FITC/propidium iodide staining based flow cytometry (reference value: 25.3%). It is filed as functional. To be noted: HCT-116.
Series [12] in a line: Cell cycle arrest in human HCT116 cells assessed as sub-G1 phase accumulation at 1 uM after 48 hrs by Annexin V-FITC/propidium iodide staining based flow cytometry (reference value: 4.36%). It counts as functional. To be noted: HCT-116.

For the molecule `CC(C)(C)OC(=O)/C=C1/C(=O)Nc2ccccc21`, the Activity in series [1] is 25.4%; in the series with HCT-116 [5], 13.6%; with HCT-116 [6] it was “Dose-dependent effect”; in series [7] it was 32.9%; in the series on HCT-116 [8] it was 6.2%; in the series on HCT-116 [9] it was 7.1%. The Activity in series [10] turned out to be 35.6%; in series [11], 29.3%; in series [12] it was 1.06%. In addition, in series [2], the inhibition of growth at 20 µM amounted to 94.5%. Further, the concentration for half-maximal inhibition (IC50) (usually the point on the concentration scale where inhibition reaches its midpoint) came to 6.21 µM in series [3] and 6.55 µM in series [4].
